Results taken from ChEMBL document CHEMBL3779881, “Property Focused Structure-Based Optimization of Small Molecule Inhibitors of the Protein-Protein Interaction between Menin and Mixed Lineage Leukemia (MLL)” (J Med Chem, 2016).
Each block holds one compound with its values, some of them ahead of it. Calls of active or inactive are those of the source. The calls are words filed in the database; no cut-off is given here.

What was measured:
[1] = Efflux ratio of apparent permeability from […] side in human Caco2 cells at 10 uM after 2 hrs by LC-MS/MS analysis; type: ADME, cell-based; conditions: caco-2, 2 h
[2] = molecular target: Menin/Histone-lysine N-methyltransferase MLL (Homo sapiens, UniProt O00255); assay: Inhibition of menin-MLL interaction (unknown origin) after 1 hr by fluorescence polarization assay; type: protein assay
[3] = Half life in CD-1 mouse liver microsomes at 1 uM after 3 to 60 mins by LC-MS/MS analysis; type: ADME
[4] = Growth inhibition of MLL-AF9 transformed mouse bone marrow cells after 7 days by MTT assay; type: functional; conditions: Bone marrow cell, 168 h
[5] = Growth inhibition of Hoxa9/Meis1 transformed mouse bone marrow cells after 7 days by MTT assay; type: functional; conditions: Bone marrow cell, 168 h
Bone marrow cell = assay: Selectivity index, ratio of GI50 for Hoxa9/Meis1 transformed mouse bone marrow cells to GI50 for MLL-AF9 transformed mouse bone marrow cells; type: functional
Plasma = assay: Drug metabolism in C57BL/6 mouse plasma assessed as glucuronidation at 15 mg/kg, iv after 24 hrs by LC-MS/MS analysis; type: ADME, organism-based; conditions: in vivo
Summary of the method: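 Female C57BL/6 mice given 15 mg/kg iv in 25% DMSO/25% PEG-400/50% PBS; serial plasma samples analysed by the same LC-MS/MS procedure as the PK work to detect glucuronide conjugates.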

[6] = molecular target: T1, Menin/Histone-lysine N-methyltransferase 2A (Mus musculus) (UniProt O88559+P55200); assay: Inhibition of menin-MLL interaction in MLL-AF9 transformed mouse bone marrow cells assessed as induction of cell differentiation measured as decreased nuclei to cytoplasm ratio at 0.5 uM after 7 days by Cytospin/Wright-Giemsa staining assay
Summary of the method: (§1)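 MLL-AF9 transduced mouse bone marrow cells seeded at 3×10^5/mL, treated with compound or 0.25% DMSO at 37 °C, 5% CO2 for 7 days; cytospins stained with Wright–Giemsa and scored for morphology.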

MV4-11 [7] = assay: Growth inhibition of human MV4-11 after 7 days by MTT assay; type: functional; conditions: MV4-11, 168 h
Summary of the method: (§2)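 Cells in RPMI-1640/10% FBS/pen-strep/NEAA, seeded at 1×10^5/mL (MOLM-13, MV4;11) or 2×10^5/mL (HL-60), treated with compound or 0.25% DMSO for 7 days at 37 °C. Medium changed on day 4 with cell density reset and compound resupplied. MTT absorbance read at 570 nm; 2–3 experiments in quadruplicate, mean ± SD.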

[8] = molecular target: T1, Menin/Histone-lysine N-methyltransferase 2A (Mus musculus); assay: Inhibition of menin-MLL interaction in MLL-AF9 transformed mouse bone marrow cells assessed as induction of cell differentiation measured as upregulation of Itgam expression level at 0.12 to 0.5 uM after 6 days by qRT-PCR analysis
Summary of the method: (§3)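 MLL-AF9 transformed murine bone marrow cells treated 6 days, then qRT-PCR. Hoxa9 and Meis1 normalised to β-actin; Itgam normalised to 18S rRNA; each referenced to DMSO-treated cells; mean ± SD, n = 2.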

HL-60 = assay: Growth inhibition of human HL60 after 7 days by MTT assay; type: functional; conditions: HL-60, 168 h; summary of the method: as §2
Menin = molecular target: T2, Menin (Homo sapiens, UniProt O00255); assay: Binding affinity to menin (unknown origin)
T2 sequence (O00255 whole entry): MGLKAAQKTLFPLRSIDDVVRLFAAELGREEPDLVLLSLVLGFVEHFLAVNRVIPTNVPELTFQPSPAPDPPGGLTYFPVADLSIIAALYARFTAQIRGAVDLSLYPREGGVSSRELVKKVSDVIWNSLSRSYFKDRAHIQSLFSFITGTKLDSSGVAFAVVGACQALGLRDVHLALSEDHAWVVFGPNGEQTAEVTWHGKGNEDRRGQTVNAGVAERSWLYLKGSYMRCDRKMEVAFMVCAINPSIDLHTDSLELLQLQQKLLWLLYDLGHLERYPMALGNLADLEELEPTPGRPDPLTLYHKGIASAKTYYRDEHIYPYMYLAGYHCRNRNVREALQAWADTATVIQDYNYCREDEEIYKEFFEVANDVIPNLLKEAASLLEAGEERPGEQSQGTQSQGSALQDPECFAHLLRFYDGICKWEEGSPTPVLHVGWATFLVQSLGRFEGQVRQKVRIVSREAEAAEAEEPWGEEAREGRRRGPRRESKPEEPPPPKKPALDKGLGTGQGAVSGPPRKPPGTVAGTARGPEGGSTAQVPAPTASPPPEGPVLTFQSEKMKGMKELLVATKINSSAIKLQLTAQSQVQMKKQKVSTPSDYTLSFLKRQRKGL

[9] = molecular target: T1, Menin/Histone-lysine N-methyltransferase 2A (Mus musculus); assay: Inhibition of menin-MLL interaction in MLL-AF9 transformed mouse bone marrow cells assessed as induction of cell differentiation measured as highly vacuolated cytoplasm at 0.5 uM after 7 days by Cytospin/Wright-Giemsa staining assay; summary of the method: as §1
Mus musculus [10] = assay: AUC in C57BL/6 mouse at 15 mg/kg, iv after 24 hrs by LC-MS/MS analysis; type: ADME, organism-based; design: dose 15 mg/kg, time < 24 hr, route intravenous; conditions: in vivo
Summary of the method: (§4)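 Female C57BL/6 mice dosed iv at 15 mg/kg or orally at 30 mg/kg in 25% DMSO/25% PEG-400/50% PBS (v/v). Serial 50 μL blood samples collected over 24 h (8 h in one experiment), spun to plasma; concentrations by validated LC-MS/MS in positive-ion MRM mode; parameters from noncompartmental analysis.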

Mus musculus [11] = assay: Volume of distribution at steady state in C57BL/6 mouse at 15 mg/kg, iv after 24 hrs by LC-MS/MS analysis; type: ADME, organism-based; conditions: in vivo; summary of the method: as §4
Mus musculus [12] = assay: Toxicity in CB17 SCID mouse xenografted with human MV4-11 cells assessed as reduction in body weight at 45 mg/kg, ip qd administered for 2 weeks; type: organism-based; design: scale not given: the % may be the effect or the level left; conditions: in vivo, 336 h
Summary of the method: (§5)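 MV4;11 cells in serum-free medium mixed 1:1 with Matrigel; 5×10^6 cells injected subcutaneously into the right flank of female mice aged 4–6 weeks. Dosing began at ~100 mm³ tumours; mice randomised, once-daily ip injections of vehicle or compound for 2 weeks.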

[13] = Clearance in C57BL/6 mouse at 15 mg/kg, iv after 24 hrs by LC-MS/MS analysis; type: ADME, organism-based; conditions: in vivo; summary of the method: as §4
MV4-11 [14] = assay: Antitumor activity against human MV4-11 cells xenografted in CB17 SCID mouse assessed as tumor growth inhibition at 45 mg/kg, ip qd administered for 2 weeks; type: functional; conditions: MV4-11, ip, 336 h, read-out: TGI; summary of the method: as §5
MOLM-13 = assay: Growth inhibition of human MOLM13 after 7 days by MTT assay; type: functional; conditions: MOLM-13, 168 h; summary of the method: as §2
[15] = molecular target: T1, Menin/Histone-lysine N-methyltransferase 2A (Mus musculus); assay: Inhibition of menin-MLL interaction in MLL-AF9 transformed mouse bone marrow cells assessed as downregulation of Hoxa9 expression level at 100 nM after 6 days by qRT-PCR analysis; summary of the method: as §3
Mus musculus [16] = assay: Tmax in C57BL/6 mouse plasma at 30 mg/kg, po after 24 hrs by LC-MS/MS analysis; type: ADME, organism-based; conditions: in vivo; summary of the method: as §4
Mus musculus [17] = assay: AUC in C57BL/6 mouse at 30 mg/kg, po after 24 hrs by LC-MS/MS analysis; type: ADME, organism-based; design: time < 24 hr, dose 30 mg/kg, route oral; conditions: in vivo; summary of the method: as §4
[18] = molecular target: T1, Menin/Histone-lysine N-methyltransferase 2A (Mus musculus); assay: Inhibition of menin-MLL interaction in MLL-AF9 transformed mouse bone marrow cells assessed as induction of cell differentiation measured as multilobed nuclei at 0.5 uM after 7 days by Cytospin/Wright-Giemsa staining assay; summary of the method: as §1
Mus musculus [19] = assay: Oral bioavailability in C57BL/6 mouse at 30 mg/kg after 24 hrs by LC-MS/MS analysis; type: ADME, organism-based; conditions: in vivo; summary of the method: as §4
Mus musculus [20] = assay: Half life in C57BL/6 mouse at 15 mg/kg, iv after 24 hrs by LC-MS/MS analysis; type: ADME, organism-based; conditions: in vivo; summary of the method: as §4
[21] = molecular target: T1, Menin/Histone-lysine N-methyltransferase 2A (Mus musculus); assay: Inhibition of menin-MLL interaction in MLL-AF9 transformed mouse bone marrow cells assessed as downregulation of Meis1 expression level at 0.12 to 0.5 uM after 6 days by qRT-PCR analysis; summary of the method: as §3
Mus musculus [22] = assay: Cmax in C57BL/6 mouse plasma at 30 mg/kg, po after 24 hrs by LC-MS/MS analysis; type: ADME, organism-based; design: dose 30 mg/kg, route oral; conditions: in vivo; summary of the method: as §4
Mus musculus [23] = assay: AUC in C57BL/6 mouse at 15 mg/kg, iv after 8 hrs by LC-MS/MS analysis; type: ADME, organism-based; design: time < 8 hr, dose 15 mg/kg, route intravenous; conditions: in vivo; summary of the method: as §4
Mus musculus [24] = assay: Half life in C57BL/6 mouse at 15 mg/kg, iv after 8 hrs by LC-MS/MS analysis; type: ADME, organism-based; conditions: in vivo; summary of the method: as §4
Mus musculus [25] = assay: Cmax in C57BL/6 mouse plasma at 30 mg/kg, po after 8 hrs by LC-MS/MS analysis; type: ADME, organism-based; design: dose 30 mg/kg, route oral; conditions: in vivo; summary of the method: as §4
Mus musculus [26] = assay: Volume of distribution at steady state in C57BL/6 mouse at 15 mg/kg, iv after 8 hrs by LC-MS/MS analysis; type: ADME, organism-based; conditions: in vivo; summary of the method: as §4
Mus musculus [27] = assay: Oral bioavailability in C57BL/6 mouse at 30 mg/kg after 8 hrs by LC-MS/MS analysis; type: ADME, organism-based; conditions: in vivo; summary of the method: as §4
Mus musculus [28] = assay: AUC in C57BL/6 mouse at 30 mg/kg, po after 8 hrs by LC-MS/MS analysis; type: ADME, organism-based; design: dose 30 mg/kg, time < 8 hr, route oral; conditions: in vivo; summary of the method: as §4
Mus musculus [29] = assay: Tmax in C57BL/6 mouse plasma at 30 mg/kg, po after 8 hrs by LC-MS/MS analysis; type: ADME, organism-based; conditions: in vivo; summary of the method: as §4
[30] = Clearance in C57BL/6 mouse at 15 mg/kg, iv after 8 hrs by LC-MS/MS analysis; type: ADME, organism-based; conditions: in vivo; summary of the method: as §4

Chain of Menin/Histone-lysine N-methyltransferase MLL (Q03164 1-2718 partner limits assumed, one chain of several): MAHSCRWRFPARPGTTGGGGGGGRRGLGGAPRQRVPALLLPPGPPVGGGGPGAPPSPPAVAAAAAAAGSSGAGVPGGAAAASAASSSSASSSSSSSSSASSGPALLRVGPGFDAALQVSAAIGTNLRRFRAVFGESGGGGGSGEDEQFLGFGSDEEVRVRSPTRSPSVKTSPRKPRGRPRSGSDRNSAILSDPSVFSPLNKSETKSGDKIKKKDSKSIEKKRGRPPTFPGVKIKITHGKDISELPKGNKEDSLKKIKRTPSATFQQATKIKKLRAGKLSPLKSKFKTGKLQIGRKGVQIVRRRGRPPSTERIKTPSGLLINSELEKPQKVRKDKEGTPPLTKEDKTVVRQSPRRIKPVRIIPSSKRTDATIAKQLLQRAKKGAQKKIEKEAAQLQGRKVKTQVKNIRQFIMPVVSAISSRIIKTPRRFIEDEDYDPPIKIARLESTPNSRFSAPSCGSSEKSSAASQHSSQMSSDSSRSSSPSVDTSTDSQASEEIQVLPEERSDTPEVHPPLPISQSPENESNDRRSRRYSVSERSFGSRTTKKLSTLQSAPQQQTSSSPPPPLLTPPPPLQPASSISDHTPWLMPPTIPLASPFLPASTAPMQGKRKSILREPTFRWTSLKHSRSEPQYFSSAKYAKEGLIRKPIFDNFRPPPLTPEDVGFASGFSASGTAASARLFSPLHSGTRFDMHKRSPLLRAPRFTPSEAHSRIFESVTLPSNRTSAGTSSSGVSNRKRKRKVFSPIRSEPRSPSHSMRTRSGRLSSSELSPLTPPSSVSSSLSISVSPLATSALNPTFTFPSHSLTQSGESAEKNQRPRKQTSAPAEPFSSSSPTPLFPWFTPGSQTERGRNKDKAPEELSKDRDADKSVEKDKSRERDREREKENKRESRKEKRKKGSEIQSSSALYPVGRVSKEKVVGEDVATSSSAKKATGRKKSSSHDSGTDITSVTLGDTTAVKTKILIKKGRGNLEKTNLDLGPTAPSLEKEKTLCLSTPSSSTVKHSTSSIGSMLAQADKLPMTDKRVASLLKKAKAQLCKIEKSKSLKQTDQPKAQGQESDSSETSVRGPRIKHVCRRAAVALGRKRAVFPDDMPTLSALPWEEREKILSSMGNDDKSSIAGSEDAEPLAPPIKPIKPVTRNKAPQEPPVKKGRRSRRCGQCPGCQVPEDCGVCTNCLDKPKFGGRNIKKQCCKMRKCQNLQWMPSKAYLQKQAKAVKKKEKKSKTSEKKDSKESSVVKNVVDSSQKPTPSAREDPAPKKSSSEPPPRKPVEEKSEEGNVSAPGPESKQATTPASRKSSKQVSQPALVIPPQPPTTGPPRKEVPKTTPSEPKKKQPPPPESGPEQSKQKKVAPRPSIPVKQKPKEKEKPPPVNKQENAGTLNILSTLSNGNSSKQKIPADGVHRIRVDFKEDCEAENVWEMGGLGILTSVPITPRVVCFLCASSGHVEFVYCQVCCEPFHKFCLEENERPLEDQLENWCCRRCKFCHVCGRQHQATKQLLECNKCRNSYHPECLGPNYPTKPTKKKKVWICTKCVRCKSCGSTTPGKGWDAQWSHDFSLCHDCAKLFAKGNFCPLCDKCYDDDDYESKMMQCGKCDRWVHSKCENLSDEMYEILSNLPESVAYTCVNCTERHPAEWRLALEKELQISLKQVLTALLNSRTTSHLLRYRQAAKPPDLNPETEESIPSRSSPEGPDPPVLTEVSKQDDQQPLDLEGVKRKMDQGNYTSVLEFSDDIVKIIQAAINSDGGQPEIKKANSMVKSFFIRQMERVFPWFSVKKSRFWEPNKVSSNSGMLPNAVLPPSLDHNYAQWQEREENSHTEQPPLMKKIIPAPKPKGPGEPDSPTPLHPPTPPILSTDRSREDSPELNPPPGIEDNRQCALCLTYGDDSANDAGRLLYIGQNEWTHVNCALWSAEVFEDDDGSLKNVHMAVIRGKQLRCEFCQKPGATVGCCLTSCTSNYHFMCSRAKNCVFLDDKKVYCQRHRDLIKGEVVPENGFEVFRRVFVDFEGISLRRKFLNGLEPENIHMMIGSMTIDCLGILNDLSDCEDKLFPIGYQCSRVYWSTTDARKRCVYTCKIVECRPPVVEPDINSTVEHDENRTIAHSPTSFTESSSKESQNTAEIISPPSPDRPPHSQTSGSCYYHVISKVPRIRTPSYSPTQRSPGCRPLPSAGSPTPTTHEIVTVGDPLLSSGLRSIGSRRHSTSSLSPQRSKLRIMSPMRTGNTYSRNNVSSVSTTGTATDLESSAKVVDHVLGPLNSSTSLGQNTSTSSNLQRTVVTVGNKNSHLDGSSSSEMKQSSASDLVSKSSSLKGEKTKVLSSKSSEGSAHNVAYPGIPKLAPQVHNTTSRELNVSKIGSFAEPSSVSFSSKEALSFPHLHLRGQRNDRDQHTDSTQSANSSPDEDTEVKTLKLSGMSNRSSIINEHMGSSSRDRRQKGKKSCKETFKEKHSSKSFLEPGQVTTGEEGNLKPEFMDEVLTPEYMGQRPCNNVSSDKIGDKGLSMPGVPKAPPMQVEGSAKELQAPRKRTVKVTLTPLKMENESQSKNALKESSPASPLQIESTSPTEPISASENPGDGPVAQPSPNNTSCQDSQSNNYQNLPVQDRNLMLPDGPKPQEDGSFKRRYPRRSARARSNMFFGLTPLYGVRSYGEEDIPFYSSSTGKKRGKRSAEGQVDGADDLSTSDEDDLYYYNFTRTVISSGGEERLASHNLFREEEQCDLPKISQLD
Chain of Menin/Histone-lysine N-methyltransferase MLL (Q03164 2719-3969 partner limits assumed, one chain of several): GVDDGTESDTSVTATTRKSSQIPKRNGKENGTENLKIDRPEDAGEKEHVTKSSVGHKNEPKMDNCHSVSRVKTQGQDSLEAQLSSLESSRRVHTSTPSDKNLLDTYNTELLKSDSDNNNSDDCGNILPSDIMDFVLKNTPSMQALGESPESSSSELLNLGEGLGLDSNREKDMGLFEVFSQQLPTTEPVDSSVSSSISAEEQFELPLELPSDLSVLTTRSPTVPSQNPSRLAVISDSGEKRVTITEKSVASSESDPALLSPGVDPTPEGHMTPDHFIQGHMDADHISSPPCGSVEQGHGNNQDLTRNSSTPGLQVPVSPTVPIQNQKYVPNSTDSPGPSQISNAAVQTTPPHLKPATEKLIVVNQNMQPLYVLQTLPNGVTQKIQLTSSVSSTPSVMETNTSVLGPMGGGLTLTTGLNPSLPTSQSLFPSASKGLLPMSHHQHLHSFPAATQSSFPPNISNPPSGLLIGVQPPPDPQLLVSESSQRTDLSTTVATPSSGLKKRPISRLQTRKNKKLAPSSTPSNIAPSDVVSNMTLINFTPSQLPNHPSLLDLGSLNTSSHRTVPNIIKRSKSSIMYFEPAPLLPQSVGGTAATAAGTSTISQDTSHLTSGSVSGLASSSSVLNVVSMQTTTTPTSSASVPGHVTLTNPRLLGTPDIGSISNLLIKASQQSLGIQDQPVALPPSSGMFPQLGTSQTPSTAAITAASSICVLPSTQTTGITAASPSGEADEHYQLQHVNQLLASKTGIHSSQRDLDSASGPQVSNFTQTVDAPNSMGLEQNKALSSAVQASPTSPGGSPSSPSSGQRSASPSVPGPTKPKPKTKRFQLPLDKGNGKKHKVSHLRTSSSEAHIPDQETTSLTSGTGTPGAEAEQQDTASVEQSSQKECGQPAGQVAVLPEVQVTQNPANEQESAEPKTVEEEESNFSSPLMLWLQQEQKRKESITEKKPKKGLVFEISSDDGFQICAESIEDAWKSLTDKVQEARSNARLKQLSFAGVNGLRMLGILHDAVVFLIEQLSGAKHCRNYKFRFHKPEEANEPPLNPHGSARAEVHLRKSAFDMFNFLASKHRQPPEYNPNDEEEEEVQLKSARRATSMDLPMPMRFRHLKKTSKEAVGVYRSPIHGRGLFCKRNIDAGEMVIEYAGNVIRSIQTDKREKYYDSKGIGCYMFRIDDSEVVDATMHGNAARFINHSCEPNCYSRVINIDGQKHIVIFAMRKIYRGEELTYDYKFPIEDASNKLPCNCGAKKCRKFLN

Ratio [1]: > 90
IC50 [2]: 25 nM
t1/2 [3]: 0.9 h
Compound: N#Cc1cc2cc(CN3CCC(Nc4ncnc5sc(CC(F)(F)F)cc45)CC3)ccc2n1CC(N)=O
GI50 [4]: 780 nM
GI50 [5]: 25000 nM
RatioGI50 (Bone marrow cell): 32

Drug metabolism (Plasma): metabolite_detected
inhibition [6]: Active
GI50 (MV4-11 [7]): 175 nM
IC50 [2]: 21 nM
inhibition [8]: Active
GI50 (HL-60): > 6000 nM
Kd (Menin): 6.5 nM
inhibition [9]: Active
AUC (Mus musculus [10]): 17897 ng·h/mL
Vdss (Mus musculus [11]): 2.347 L/kg
clearance [13]: 14 mL/min/kg
GI50 (MOLM-13): 268 nM
inhibition [15]: 50%
Tmax (Mus musculus [16]): 2 h
AUC (Mus musculus [17]): 18090 ng·h/mL
inhibition [18]: Active
F (Mus musculus [19]): 51%
t1/2 (Mus musculus [20]): 1.6 h
inhibition [21]: Active
Cmax (Mus musculus [22]): 4572 ng/mL
Compound: N#Cc1cc2cc(CN3CCC(Nc4ncnc5sc(CC(F)(F)F)cc45)CC3)c(O)cc2n1Cc1cn[nH]c1
Activity (Mus musculus [12]): < 10%
inhibition in vivo at 45 mg/kg (MV4-11 [14]): 80%
GI50 [4]: 83 nM
GI50 [5]: 9000 nM
RatioGI50 (Bone marrow cell): 108

AUC (Mus musculus [23]): 16235 ng·h/mL
t1/2 (Mus musculus [24]): 1.4 h
IC50 [2]: 12 nM
t1/2 [3]: 0.917 h
Cmax (Mus musculus [25]): 101 ng/mL
Vdss (Mus musculus [26]): 1.837 L/kg
F (Mus musculus [27]): 1%
AUC (Mus musculus [28]): 383 ng·h/mL
Tmax (Mus musculus [29]): 2 h
clearance [30]: 15 mL/min/kg
Compound: COc1cc2c(cc(C#N)n2Cc2cn[nH]c2)c(C)c1CN1CCC(Nc2ncnc3sc(CC(F)(F)F)cc23)CC1
GI50 [4]: 180 nM
GI50 [5]: 4200 nM
RatioGI50 (Bone marrow cell): 23
